What was measured:
FLT3-ITD = experiment: FLT3 degradation in FLT3-ITD positive AML lines; type: cell-based, human; conditions: MOLM13-luc+ and MOLM14, 20 μM
[1] = test system: Ba/F3-FLT3-ITD-luc+ cells; experiment: Non-invasive in vivo bioluminescence model of leukemia
Beclin-1 = Beclin-1 and FLT3 protein levels; type: cell-based
[2] = test system: FLT3-ITD+, D835Y+ AML primagraft; experiment: AML primagraft study in NSG mice; type: in vivo
In short: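 Primagraft mice got the test compound at 15 mg/kg IP once daily (n=3) or vehicle (n=3). Dosing began once disease was detectable by flow cytometry and ran for 21 days. Body weight was followed to judge tolerability.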

[3] = test system: FLT3-ITD positive primary AML patient cells and primagraft cells; experiment: Ex vivo treatment of AML patient samples and primagrafts; type: cell-based, human; conditions: 21 hours, 20 μM
wt FLT3 = experiment: FLT3 protein levels in Ba/F3-wtFLT3 cells; type: cell-based, murine
USP10 [4] = biological target: USP10 (Homo sapiens, UniProt Q14694); experiment: MALDI-TOF DUB assay with diubiquitin as substrate, dose response; type: biochemical; conditions: read-out: USP10 IC50
Chain of USP10 (Homo sapiens, UniProt Q14694) (Q14694 whole entry): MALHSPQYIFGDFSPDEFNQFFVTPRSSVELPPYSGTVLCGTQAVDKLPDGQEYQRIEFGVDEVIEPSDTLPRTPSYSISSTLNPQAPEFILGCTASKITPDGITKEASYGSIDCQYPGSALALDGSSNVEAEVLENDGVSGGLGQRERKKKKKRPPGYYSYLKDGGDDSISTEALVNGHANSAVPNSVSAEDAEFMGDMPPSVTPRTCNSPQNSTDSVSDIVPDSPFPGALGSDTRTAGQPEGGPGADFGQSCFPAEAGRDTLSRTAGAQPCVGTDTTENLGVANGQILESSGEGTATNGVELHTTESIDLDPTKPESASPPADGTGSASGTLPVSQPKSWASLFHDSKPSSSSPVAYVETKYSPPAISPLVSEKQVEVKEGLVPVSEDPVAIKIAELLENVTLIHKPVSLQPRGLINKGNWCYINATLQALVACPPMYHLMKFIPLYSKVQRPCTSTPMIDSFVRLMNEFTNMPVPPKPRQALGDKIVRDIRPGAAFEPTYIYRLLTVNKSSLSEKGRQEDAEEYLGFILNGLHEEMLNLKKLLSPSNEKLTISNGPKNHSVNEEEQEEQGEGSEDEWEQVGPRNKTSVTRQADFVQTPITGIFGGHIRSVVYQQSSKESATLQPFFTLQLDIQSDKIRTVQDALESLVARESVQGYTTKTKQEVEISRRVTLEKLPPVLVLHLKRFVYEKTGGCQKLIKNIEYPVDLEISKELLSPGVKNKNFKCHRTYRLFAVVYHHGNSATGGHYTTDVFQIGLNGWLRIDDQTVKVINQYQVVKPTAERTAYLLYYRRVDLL
In short: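 Human USP10 was freshly diluted in 40mM Tris–HCl pH 7.6, 5mM DTT, 0.005% BSA and pre-incubated with test compound for 30 min at room temperature. Di-ubiquitin topoisomers (K63, K48, K11, M1) at 1.5 μM were added, incubated 30 min at room temperature, then stopped with TFA at 2% (v/v) final. Cleavage was read by MALDI-TOF.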

USP10 [5] = experiment: Competitive activity-based protein profiling with HA-Ub-VS in cells; type: cell-based; conditions: lysates from live treated cells (Ba/F3-FLT3-ITD, MOLM14)
[6] = test system: Ba/F3-FLT3-ITD and Ba/F3-FLT3-D835Y cells; experiment: Proliferation of mutant FLT3-positive Ba/F3 cells; type: cell-based, murine
[7] = 50 mg/kg twice daily IP, 4 days, pilot study

Row | Compound | FLT3 degradation (FLT3-ITD) | leukemia burden compared to vehicle (in vivo bioluminescence) ([1]; 50 mg/kg IP twice daily or oral gavage once daily, 4–6 days of treatment) | lower percentage of FLT3 expression in bone marrow vs vehicle (flow cytometry) [1, 7] | reduction in luciferase-positive signal in bone marrow vs vehicle [1, 7] | difference in weight vs vehicle-treated mice ([1]; treated for up to 11 days) | protein levels of Beclin-1 (Beclin-1; 10 μM, MOLM14 cells) | FLT3 signal in mouse bone marrow lysates (immunoblot) ([2]; 15 mg/kg IP 1X daily, 21 days) | tolerability ([2]; 15mg/kg, 21 day treatment) | average weight loss ([2]; 15mg/kg, 21 days, same for vehicle-treated) | FLT3 levels via immunoblotting [3] | FLT3 protein levels (wt FLT3) | IC50 (USP10 [4]) | inhibitor concentration blocking USP10 labeling by HA-Ub-VS (USP10 [5]) | protein levels of Beclin-1 and FLT3 (Beclin-1; 20 μM, Ba/F3-FLT3-ITD and MOLM14 cells) | EC50 for inhibition of proliferation [6]
1 | CC(=O)c1cc([N+](=O)[O-])c(Sc2ccc(F)cc2F)s1 [P22077] | strongly induced FLT3 degradation | statistically significant decrease | approximately 2 fold | approximately 2 fold | no significant difference | strongly decreased | undetectable | generally well tolerated | 2 to 3 g | strong reduction in FLT3 | unchanged | 6 µM |  |  | 
2 | HBX19818 | strongly induced FLT3 degradation |  |  |  |  |  |  |  |  | strong reduction in FLT3 | unchanged | 14 µM | low micromolar range | strongly decreased | single digit micromolar range

From article PMC6314479 (Nature chemical biology, 2017)
